Most compounds without a hit are left out; they make up all but 2.5% or so of the library.
CDK5 p35 inh – inhibitors of human CDK5/p35 kinase. Q00535+Q15078. Recombinant CDK5/p35, ADP-Glo luminescence, 60 min. inhibition, % at 10 µM. hit rate 0.01% among 330,000. AID 488839;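 active means highest replicate inhibition of at least 50% and at least 75% of replicates reaching 50%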;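 further: plate controls were DMSO neutral control for no effect and GW8510 at 10 µM for full effect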
Dyrk1A ADPGlo – Dyrk1A (rat) kinase inhibition; Q63470; AID 504441; ADP-Glo luminescence, NFATc1 peptide; hit rate 0.43% among 310,000; inhibition, % at 12.5 µM;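 further: plate controls were vehicle with enzyme for no effect and no enzyme for full effect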
dFosB activator – mouse delta FosB homodimer activation; activation, % at 25 µM; P13346; purified delta FosB, TAMRA-CDK5 oligo fluorescence polarization; percent of positive-control signal above neutral wells; AID 493131; hit rate 0.99% among 340,000;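 active means mean activation above about 17%, with every replicate also reaching it, limit read from the data, passing the limit was not always enough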
SR-BI DiI inh – mouse SR-BI HDL lipid transfer inhibition; Q61009; ldlA[mSR-BI] CHO cells, DiI-HDL uptake fluorescence, 3 h; inhibition, % at 12.5 µM; hit rate 0.96% among 320,000;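 active means mean replicate inhibition of at least 70% and a set share of replicates each scoring 70 or more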;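 further: 0% = median of neutral control wells and 100% = median of positive control wells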
SR-BI DiI-HDL act – activators of SR-BI mediated HDL lipid uptake. CHO ldlA[mSR-BI] cells, DiI-HDL uptake fluorescence, 3 h; 100 = double the neutral-control signal. activation, % at 12.5 µM. hit rate 0.096% among 320,000. AID 504775;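 active means mean replicate activation of at least 60% and every replicate at or above 60%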;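 further: 0% = median plate neutral-control signal and 100% = twice that signal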
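Test system: SR-BI-overexpressing, LDLR-lacking CHO cells; Also added: labelled HDL, 10 µg/mL; Measured by: bottom-read cell fluorescence after medium removal, ex 550/em 595 nm; Timing: 3 h uptake period with compound, 37 °C; Buffer or medium: F12, 0.5% BSA, 25 mM HEPES; Doses: single compound concentration, delivered by pin transfer.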
NSD2 HMT inh – blocks human histone methyltransferase NSD2; NSD2 peptide methylation, AlphaScreen, 120 min; inhibition, % at 12.5 µM; hit rate 0.54% among 310,000
Dyrk1A artifact – counter-screen for Dyrk1A inhibitors: ADP-Glo luciferase artifacts; shares compounds with Dyrk1A ADPGlo; ADP-Glo luciferase artifact assay, no Dyrk1A, luminescence; AC50, µM (doses to about 12 µM), without a hit: at the top dose activity change, negative = inhibition; 1,300 tested, under 10 active; AID 588348;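 active means fitted half-maximal dose AC50 no more than ten times the top valid tested dose, with luminescence dropping as dose rises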
Numbers without * were called inactive. Unless noted, no stated cut-off is given here; in the data, active means inhibition above about 50%; inactive means the rest.

CCOC(=O)c1cccc(NC(=O)COc2ccc([N+](=O)[O-])cc2)c1 was read as CDK5 p35 inh 0, Dyrk1A ADPGlo 12, dFosB activator -4, SR-BI DiI inh 0, SR-BI DiI-HDL act 0 and NSD2 HMT inh -4.
For NC(=O)c1cc2ccc(O)cc2oc1=Nc1ccccc1 the results were CDK5 p35 inh 0, Dyrk1A ADPGlo 58*, dFosB activator -6, SR-BI DiI inh 20, SR-BI DiI-HDL act -20, NSD2 HMT inh 1 and Dyrk1A artifact 8%.
CC(=O)c1cccc(NC(=O)COC(=O)CCNS(=O)(=O)c2ccccc2)c1 was read as CDK5 p35 inh 0, Dyrk1A ADPGlo 25, dFosB activator -13, SR-BI DiI inh -3, SR-BI DiI-HDL act 3 and NSD2 HMT inh -3.
`O=C(OCCc1ccccn1)c1cccc([N+](=O)[O-])c1` gave CDK5 p35 inh 1, Dyrk1A ADPGlo -2, dFosB activator -7, SR-BI DiI inh 2 and SR-BI DiI-HDL act -2.
For NC(=O)c1cc2ccccc2oc1=NCc1ccccc1 the results were CDK5 p35 inh 0, Dyrk1A ADPGlo 68*, dFosB activator -18, SR-BI DiI inh 22, SR-BI DiI-HDL act -22, NSD2 HMT inh 2 and Dyrk1A artifact 7%.
`Cc1nn(CC(=O)c2ccc(Cl)s2)c(C)c1[N+](=O)[O-]` gave CDK5 p35 inh 0, SR-BI DiI inh -8, SR-BI DiI-HDL act 8 and NSD2 HMT inh 0.
CCCC(=O)Nc1ccc2c(c1)nc(CN1CCN(C(C)=O)CC1)n2C was read as CDK5 p35 inh -1, Dyrk1A ADPGlo 5, dFosB activator 5, SR-BI DiI inh 5, SR-BI DiI-HDL act -5 and NSD2 HMT inh -3.
Screening Nc1nc(Nc2cccc(F)c2)nc2ccccc12 returned CDK5 p35 inh -2, Dyrk1A ADPGlo 74*, dFosB activator -1, SR-BI DiI inh 6, SR-BI DiI-HDL act -6, NSD2 HMT inh -2 and Dyrk1A artifact 1%.
`COc1cc(NC(=O)c2cc(-c3ccc4c(c3)OCO4)on2)cc(OC)c1OC` gave CDK5 p35 inh -1, Dyrk1A ADPGlo -7, dFosB activator -4 and NSD2 HMT inh 7.
COc1ccc2c(Cl)c(C(N)=O)sc2c1 was read as CDK5 p35 inh 0, Dyrk1A ADPGlo 84*, dFosB activator -11, SR-BI DiI inh 8, SR-BI DiI-HDL act -8, NSD2 HMT inh 1 and Dyrk1A artifact 9%.
CCOC(=O)C[C@H]1c2cc(C(F)(F)F)ccc2S(=O)(=O)N1C(C)C was read as CDK5 p35 inh 2, Dyrk1A ADPGlo 54*, dFosB activator 4, SR-BI DiI inh -20, SR-BI DiI-HDL act 20 and Dyrk1A artifact 12%.
Screening CC(=O)Nc1scc(C)c1-c1nc2ccccc2s1 returned CDK5 p35 inh 0, Dyrk1A ADPGlo 3, dFosB activator -13, SR-BI DiI inh 51, SR-BI DiI-HDL act -51 and NSD2 HMT inh 1.
Screening CN1CCN(C(=O)c2ccc(-c3cnn(C)c3)c3ccoc23)CC1 returned NSD2 HMT inh -2.
Screening CC(=O)Nc1ccc(SCc2ncc(-c3ccccc3)o2)cc1 returned CDK5 p35 inh 3, Dyrk1A ADPGlo 64*, dFosB activator -13, NSD2 HMT inh 1 and Dyrk1A artifact 6%.
`O=C(N/N=C/c1ccccn1)c1cc(-c2ccccc2Cl)n[nH]1` gave CDK5 p35 inh -6, Dyrk1A ADPGlo 51*, dFosB activator -18, SR-BI DiI inh 2, SR-BI DiI-HDL act -2, NSD2 HMT inh 1 and Dyrk1A artifact 9%.
For COc1ccc(OC)c(/C=N/NC(=O)c2ccncc2)c1 the results were CDK5 p35 inh 2, Dyrk1A ADPGlo 6, dFosB activator 3, SR-BI DiI inh -1, SR-BI DiI-HDL act 1 and NSD2 HMT inh 1.
Nc1nc2c(c(=O)[nH]1)C(c1ccccc1)C1=C(N2)c2ccccc2C1=O (stereo unspecified) was read as CDK5 p35 inh 3, Dyrk1A ADPGlo -9, dFosB activator 3, SR-BI DiI inh -9, SR-BI DiI-HDL act 9 and NSD2 HMT inh 11.
